Test results as given in ChEMBL document CHEMBL1914300, “Anti-inflammatory amino acid derivatives from the ascidian Herdmania momus” (J Nat Prod, 2011).
Activity calls are given as the source filed them. The rule behind the calls is not given here.

Key:
[1] = test system: Staphylococcus aureus; experiment: Antibacterial activity against Staphylococcus aureus at 30 ug/disk by agar diffusion assay; assay type: functional, organism-based
[2] = test system: Escherichia coli; experiment: Antibacterial activity against Escherichia coli at 30 ug/disk by agar diffusion assay; assay type: functional, organism-based
[3] = test system: Klebsiella aerogenes; experiment: Antibacterial activity against Klebsiella aerogenes at 30 ug/disk by agar diffusion assay; assay type: functional, organism-based
[4] = test system: Salmonella typhimurium; experiment: Antibacterial activity against Salmonella Typhimurium at 30 ug/disk by agar diffusion assay; assay type: functional, organism-based; conditions: Salmonella enterica subsp. enterica serovar Typhimurium
[5] = test system: Enterobacter cloacae; experiment: Antibacterial activity against Enterobacter cloacae at 30 ug/disk by agar diffusion assay; assay type: functional, organism-based
[6] = test system: RAW264.7; experiment: Inhibition of NO production in LPS-stimulated mouse RAW264.7 cells assessed as nitrite accumulation after 10 mins by Griess reaction method; assay type: functional, cell-based; conditions: RAW264.7, 10 min
Summary of the method: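 Cells were stimulated 24 h with LPS (1 μg/mL) alone or with samples (250, 50, 10, 2 μM). Supernatant was mixed 1:1 with Griess reagent (0.1% naphthalene diamine dihydrochloride, 1% sulfanilamide, 2.5% H3PO4) for 10 min at room temperature. Absorbance at 540 nm was converted against a sodium nitrite standard curve. Mean ± SD of triplicates.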

[7] = test system: RAW264.7; experiment: Cytotoxicity against mouse RAW264.7 cells after 24 hrs by WST-1 assay; assay type: cell-based; conditions: RAW264.7, 24 h
Summary of the method: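 Cells were exposed 24 h to LPS (1 μg/mL) alone or with samples (250, 50, 10, 2 μM). WST-1 reagent was then added for 2 h, and formazan was read at 450 nm. Mean ± SD of triplicate experiments.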

[8] = test system: RAW264.7; experiment: Inhibition of LPS-induced iNOS mRNA expression in mouse RAW264.7 cells at 12.5 to 50 uM by […]; assay type: functional, cell-based
Summary of the method: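 Total RNA from LPS (1 μg/mL)-stimulated cells was isolated by Tri-Reagent. RNA (1 μg) was primed with oligo(dT)18 (70 °C, 5 min) and reverse-transcribed with M-MuLV and 0.5 μM dNTP (25 °C 5 min, 37 °C 60 min), then inactivated at 70 °C for 15 min.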

[9] = test system: RAW264.7; experiment: Antiinflammatory activity in mouse RAW264.7 cells assessed as suppression of LPS-stimulated IL6 production at 25 to 50 uM after 24 hrs by ELISA; assay type: functional, cell-based
Summary of the method: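 Cells at 1.5 × 10^5 cells/mL were preincubated 18 h, then given LPS (1 μg/mL) plus samples (50 and 25 μM) for 24 h. Samples were dissolved in EtOH and diluted in DMEM, with final solvent ≤0.1%. IL-6 in the supernatant was measured by mouse ELISA. Mean ± SD of triplicate experiments.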

[10] = test system: RAW264.7; experiment: Antiinflammatory activity in mouse RAW264.7 cells assessed as inhibition of LPS-stimulated IL6 mRNA expression at 12.5 to 50 uM by RT-PCR; assay type: functional, cell-based
[11] = target: T1, Prostaglandin G/H synthase 2 (Mus musculus) (UniProt Q05769); experiment: Inhibition of COX2-mediated PGE2 production in LPS-stimulated mouse RAW264.7 cells at 25 to 50 uM by ELISA
T1 sequence (whole entry): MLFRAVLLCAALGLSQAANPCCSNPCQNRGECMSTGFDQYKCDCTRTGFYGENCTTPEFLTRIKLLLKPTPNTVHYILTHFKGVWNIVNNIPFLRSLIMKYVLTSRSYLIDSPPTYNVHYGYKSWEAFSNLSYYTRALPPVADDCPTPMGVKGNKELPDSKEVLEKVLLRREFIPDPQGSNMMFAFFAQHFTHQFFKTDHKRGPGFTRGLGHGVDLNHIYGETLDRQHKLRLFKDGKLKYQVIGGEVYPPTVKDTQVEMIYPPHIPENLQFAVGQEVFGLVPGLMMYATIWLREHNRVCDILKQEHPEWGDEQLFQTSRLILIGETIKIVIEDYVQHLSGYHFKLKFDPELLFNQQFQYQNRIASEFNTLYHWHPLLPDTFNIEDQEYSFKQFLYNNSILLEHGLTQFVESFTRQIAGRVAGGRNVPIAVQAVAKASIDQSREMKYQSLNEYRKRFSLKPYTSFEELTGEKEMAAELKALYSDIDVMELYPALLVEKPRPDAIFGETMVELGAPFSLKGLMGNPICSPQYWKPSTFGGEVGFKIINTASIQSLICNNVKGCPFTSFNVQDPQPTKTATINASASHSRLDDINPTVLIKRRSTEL

Row | IC50 [6] | inhibition [11] | Structure (SMILES) | Activity [1] | Activity [2] | Activity [3] | Activity [4] | Activity [5] | IC50 [7] | inhibition [8] | Activity [9] | inhibition [10]
1 |  |  | N=C(N)NCCC[C@@H](NC(=O)c1ccc(OC(=O)c2c[nH]c3ccccc23)cc1)C(=O)O | inactive | inactive | inactive | inactive | inactive |  |  |  | 
2 | 9 µM | Active | N[C@@H](Cc1ccc(OC(=O)c2c[nH]c3cc(Br)c(O)cc23)cc1)C(=O)O [HERDMANINE D] | inactive | inactive | inactive | inactive | inactive | 170 µM | Active | Active | Active
3 | 96 µM | Active | N=C(N)NCCC[C@@H](NC(=O)c1ccc(OC(=O)c2ccc(O)cc2)cc1)C(=O)O [HERDMANINE C] | inactive | inactive | inactive | inactive | inactive |  | Active | Active | Active
